Test results reported in ChEMBL document CHEMBL4428072, “Pharmacophore Model To Discover OX1 and OX2 Orexin Receptor Ligands” (J Med Chem, 2016).
Activity calls are given as the source filed them. No cut-off for these calls is given here.

Tests used:
CHO = experiment: Induction Ca2+ levels in CHO cells at 1 uM by FLIPR calcium 4 assay; format: functional, cell-based; settings: Cricetulus griseus
In short: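 Control CHO cells lacking orexin receptors, loaded with Calcium 4 dye in HBM + probenecid for 60 min at 37 °C. Compound added (1 and 10 μM) and the Ca2+ fluorescence response read at 485/525 nm at 37 °C.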

[1] = molecular target: T1, Orexin/Hypocretin receptor type 1 (Homo sapiens) (UniProt O43613); experiment: Agonist activity at human OX1 receptor expressed in […] assessed as induction of Ca2+ elevation at 10 uM after 30 mins by FLIPR calcium 4 assay relative to orexin-A; format: functional, cell-based
T1 sequence (whole entry): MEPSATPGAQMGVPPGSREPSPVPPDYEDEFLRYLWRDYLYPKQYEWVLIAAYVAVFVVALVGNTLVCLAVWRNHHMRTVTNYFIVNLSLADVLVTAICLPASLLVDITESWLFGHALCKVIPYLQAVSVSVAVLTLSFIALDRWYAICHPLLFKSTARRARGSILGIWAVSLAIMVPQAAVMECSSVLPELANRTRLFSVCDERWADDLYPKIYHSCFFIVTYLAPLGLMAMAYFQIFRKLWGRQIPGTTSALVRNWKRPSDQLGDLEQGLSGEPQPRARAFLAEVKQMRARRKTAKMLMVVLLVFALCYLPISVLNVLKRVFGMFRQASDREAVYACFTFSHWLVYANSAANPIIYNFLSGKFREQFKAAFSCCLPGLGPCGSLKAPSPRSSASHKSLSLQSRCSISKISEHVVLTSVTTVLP
In short: (§1)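 CHO-hOX1 or CHO-hOX2 cells plated overnight at 1.5 × 10^4 cells/well, loaded with Calcium 4 dye in HBM + probenecid for 60 min at 37 °C. Fluorescence read at 485/525 nm, 37 °C. 30 s baseline, then compound at 10 μM (tested twice in validation; thrice at 1 and 10 μM in quadruplicate in characterization). Response expressed as % of orexin-A maximal response; background response measured within each experiment.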

Orexin receptor type 2 [2] = molecular target: T2, Orexin receptor type 2 (Homo sapiens, UniProt O43614); experiment: Displacement of [125I]-orexin A from human OX2 receptor expressed in […] after 90 mins by scintillation counting
T2 sequence (O43614 whole entry): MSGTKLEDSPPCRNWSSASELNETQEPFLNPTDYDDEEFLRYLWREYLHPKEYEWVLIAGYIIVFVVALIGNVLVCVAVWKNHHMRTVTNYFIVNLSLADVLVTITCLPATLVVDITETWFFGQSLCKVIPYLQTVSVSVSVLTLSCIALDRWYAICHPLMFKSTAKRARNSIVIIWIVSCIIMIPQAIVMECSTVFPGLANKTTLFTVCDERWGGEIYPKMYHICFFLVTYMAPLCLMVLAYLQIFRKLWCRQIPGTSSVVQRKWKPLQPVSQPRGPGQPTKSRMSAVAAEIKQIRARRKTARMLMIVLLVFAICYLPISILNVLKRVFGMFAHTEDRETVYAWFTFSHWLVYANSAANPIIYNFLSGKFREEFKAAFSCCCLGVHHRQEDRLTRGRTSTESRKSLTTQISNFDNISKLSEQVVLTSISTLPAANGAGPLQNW
In short: (§2)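 Intact CHO-hOX1 or CHO-hOX2 cells in HBM + 0.1% stripped BSA + 30 μM dyngo 4a, preincubated 10 min (10 μM antagonist used to define nonspecific binding). 0.05 nM [125I]-orexin-A added with compound (10 nM–100 μM, 10-fold series). Incubated 90 min at room temperature, wells dried, scintillation counted. At least three experiments; IC50/Ki by nonlinear fitting.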

Homo sapiens [3] = organism: Homo sapiens; experiment: Ratio of Ki for human OX1 receptor expressed in […] to Ki for human OX2 receptor expressed in […] by [125I]-orexin A displacement assay; format: cell membranes; in short: as §2
[4] = molecular target: T3, Orexin receptor type 2 (Homo sapiens) (UniProt O43614); experiment: Agonist activity at human OX2 receptor expressed in […] assessed as induction of Ca2+ elevation at 10 uM after 30 mins by FLIPR calcium 4 assay relative to orexin-A; format: functional, cell-based; in short: as §1
T3 sequence (whole entry): T2 sequence (O43614 whole entry)

[5] = molecular target: T1, Orexin/Hypocretin receptor type 1 (Homo sapiens); experiment: Agonist activity at human OX1 receptor expressed in CHO cells assessed as induction of Ca2+ elevation at 5 uM after 2 mins by FLIPR calcium 4 assay relative to orexin-A; format: functional, cell-based
In short: (§3)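 Screening in CHO-hOX1 or CHO-hOX2 cells loaded with Calcium 4 dye in HBM (137 mM NaCl, 20 mM Hepes, 1 mM CaCl2, pH 7.4) + probenecid. Fluorescence at 485/525 nm, 37 °C. 30 s baseline, compound added to 5 μM final and read for 120 s; the delayed response was read 30 min after addition for 30 s. Tested once in triplicate; % of full orexin-A activation.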

[6] = molecular target: T3, Orexin receptor type 2 (Homo sapiens); experiment: Agonist activity at human OX2 receptor expressed in CHO cells assessed as induction of Ca2+ elevation at 5 uM after 2 mins by FLIPR calcium 4 assay relative to orexin-A; format: functional, cell-based; in short: as §3
[7] = molecular target: T1, Orexin/Hypocretin receptor type 1 (Homo sapiens); experiment: Agonist activity at human OX1 receptor expressed in CHO cells assessed as induction of Ca2+ elevation at 5 uM after 30 mins by FLIPR calcium 4 assay relative to orexin-A; format: functional, cell-based; in short: as §3
[8] = molecular target: T1, Orexin/Hypocretin receptor type 1 (Homo sapiens); experiment: Displacement of [125I]-orexin A from human OX1 receptor expressed in […] at 10 uM after 90 mins by scintillation counting
[9] = molecular target: T1, Orexin/Hypocretin receptor type 1 (Homo sapiens); experiment: Agonist activity at human OX1 receptor expressed in […] assessed as induction of Ca2+ elevation at 10 uM after 30 mins by FLIPR back ground response; format: functional, cell-based; in short: as §1
[10] = molecular target: T3, Orexin receptor type 2 (Homo sapiens); experiment: Agonist activity at human OX2 receptor expressed in […] assessed as induction of Ca2+ elevation at 10 uM after 30 mins by FLIPR back ground response; format: functional, cell-based; in short: as §1
[11] = molecular target: T3, Orexin receptor type 2 (Homo sapiens); settings: CHO, at 10 µM
[12] = molecular target: T4, Orexin/Hypocretin receptor type 1 (Homo sapiens, UniProt O43613); experiment: Antagonist activity at human OX1 receptor expressed in […] assessed as inhibition of orexin A-induced Ca2+ elevation after 30 mins in presence of orexin A by FLIPR calcium 4 assay; format: functional, cell-based
T4 sequence (O43613 whole entry): T1 sequence (whole entry)
In short: (§4)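 Functional inhibition in CHO-hOX1 or CHO-hOX2 cells. Antagonist (10 nM–100 μM, 10-fold series) preincubated 10 min at 37 °C, then 0.3 nM orexin-A added. Ca2+ measured with Calcium 4 dye at 485/525 nm. Ki derived from inhibition of the orexin-A response. Three independent experiments in quadruplicate; mean ± SEM.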

Orexin receptor type 2 [13] = molecular target: T2, Orexin receptor type 2; experiment: Antagonist activity at human OX2 receptor expressed in […] assessed as inhibition of orexin A-induced Ca2+ elevation […] in presence of orexin A by FLIPR calcium 4 assay; format: functional, cell-based; in short: as §4
[14] = molecular target: T1, Orexin/Hypocretin receptor type 1 (Homo sapiens); experiment: Ratio of Ki for human OX1 receptor expressed in […] assessed as inhibition of orexin A-induced Ca2+ elevation to Ki for human OX1 receptor expressed in CHO cells by [125I]-orexin A displacement assay
[15] = molecular target: T1, Orexin/Hypocretin receptor type 1 (Homo sapiens); experiment: Antagonist activity at human OX1 receptor expressed in CHO cells assessed as inhibition of orexin A-induced Ca2+ elevation at 5 uM after 30 mins by FLIPR calcium 4 assay; format: functional, cell-based
In short: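 Screening second round: after the 5 μM compound agonist read in CHO-hOX1 cells, 0.3 nM orexin-A was added at 30 s to all wells and the inhibition of the Ca2+ response was read by Calcium 4 fluorescence at 37 °C. Vehicle controls were included in each column. Tested once in triplicate.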

[16] = molecular target: T3, Orexin receptor type 2 (Homo sapiens); settings: CHO, at 5 µM
[17] = molecular target: T3, Orexin receptor type 2 (Homo sapiens); experiment: Agonist activity at human OX2 receptor expressed in CHO cells assessed as induction of Ca2+ elevation at 10 uM after 30 mins in presence of TCS-1102 by FLIPR calcium 4 assay relative to orexin-A; format: functional, cell-based
In short: (§5)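 Agonist Ca2+ read in CHO-hOX1 or CHO-hOX2 cells loaded with Calcium 4 dye at 37 °C. Compound at 10 μM was added with or without 10 μM orexin antagonist to define the receptor-specific response. Expressed as % of full orexin-A response, taken from orexin-A concentration–response curves run in each experiment.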

[18] = molecular target: T1, Orexin/Hypocretin receptor type 1 (Homo sapiens); experiment: Agonist activity at human OX1 receptor expressed in CHO cells assessed as induction of Ca2+ elevation at 10 uM after 30 mins in presence of TCS-1102 by FLIPR calcium 4 assay relative to orexin-A; format: functional, cell-based; in short: as §5
Homo sapiens [19] = organism: Homo sapiens; experiment: Ratio of Ki for human OX1 receptor expressed in CHO cells to Ki for human OX2 receptor expressed in CHO cells by Ca2+ elevation based assay; format: cell-based; in short: as §4

| Activity [1] | IC50 (Orexin receptor type 2 [2]) | Ki (Orexin receptor type 2 [2]) | Activity [5] | Activity [6] | Activity [7] | inhibition [8] | fold change (FC) [9] | fold change (FC) [10] | inhibition [11] | Ki [12] | Ki (Orexin receptor type 2 [13]) | Ratio Ki [14] | inhibition [15] | inhibition [16] | Structure (SMILES) | Activity (CHO) | also measured |
| --- | --- | --- | --- | --- | --- | --- | --- | --- | --- | --- | --- | --- | --- | --- | --- | --- | --- |
| 7.3% | 1.7 µM | 2.5 µM | Active | Active | Active | > 70% | 3.4 | 1.4 to 2.2 | > 70% |  |  |  |  |  | COC(=O)CN(C(C)=O)C(c1ccccc1)c1cc(Br)ccc1NC(=O)c1ccccc1Cl (centres undefined) | inactive | Ratio Ki (Homo sapiens [3]): 10; Activity [4]: 1 to 3.7% |
| 2.7% |  |  | Active | Active | Active | 20 to 40% | 1.9 | 1.4 to 2.2 | 20 to 40% |  |  |  |  |  | COc1ccc(Nc2nc(NCc3ccco3)nc(N/N=C\c3cc(Br)c(O)c(Br)c3)n2)cc1 | inactive | Activity [17]: 3.5% |
|  |  |  |  |  | Active | > 50% |  |  |  | 16.2 µM |  |  | > 20% |  | Cc1cccc2c1[nH]c1nc(N/N=C\c3c4ccccc4cc4ccccc34)nnc12 |  |  |
|  | 0.5 µM | 0.8 µM |  |  | Active | > 50% |  |  | > 50% | 13.1 µM | 0.9 µM | 2 to 9 | > 20% | > 20% | COc1ccc(CCNC(=O)Cn2c(-c3nonc3N)nc3ccccc32)cc1OC |  |  |
|  | 0.07 µM | 0.1 µM |  |  | Active | > 50% |  |  | > 50% | 46.7 µM | 0.1 µM | 2 to 9 | > 20% | > 20% | COc1ccc(N(CC(=O)NC(C)c2ccccc2)S(=O)(=O)c2ccc(OC)c(OC)c2)cc1 (centres undefined) |  | Ratio Ki (Homo sapiens [19]): 50 |
|  | 0.13 µM | 0.2 µM |  |  | Active | > 50% |  |  | > 50% | 6 µM | 0.3 µM | 2 to 9 | > 20% | > 20% | O=C(CSc1nnc(-c2cccs2)n1Cc1ccco1)Nc1ccc2c(c1)OCCO2 |  | Ratio Ki (Homo sapiens [19]): 20 |

More lines, now with the values behind:

| Structure (SMILES) | Activity [1] | IC50 (Orexin receptor type 2 [2]) | Ki (Orexin receptor type 2 [2]) | Activity [5] | Activity [6] | Activity [7] | inhibition [8] | fold change (FC) [9] | fold change (FC) [10] | inhibition [11] | Ki [12] | Ki (Orexin receptor type 2 [13]) | Ratio Ki [14] | inhibition [15] | inhibition [16] | Activity (CHO) | also measured |
| --- | --- | --- | --- | --- | --- | --- | --- | --- | --- | --- | --- | --- | --- | --- | --- | --- | --- |
| C=CCN1C(=O)C2(Nc3ccccc3C(=O)N2c2ccccc2OC)c2ccccc21 (centres undefined) |  | 0.7 µM | 1 µM |  |  | Active | > 50% |  |  | > 50% | 21.6 µM | 1.2 µM | 2 to 9 | > 20% | > 20% |  |  |
| CC(/C=C/c1ccccc1)=N/Nc1nc(Nc2ccccc2)nc(-n2nc(C)cc2C)n1 | 5.4% | 11.8 µM | 17.8 µM | Active | Active | Active | 20 to 40% | 2.8 | 1.4 to 2.2 | 20 to 40% |  |  |  |  |  | inactive | Activity [18]: 2.1%; Activity [4]: 1 to 3.7% |
| Cc1ccc(C(O)(C(=O)NNc2cc(Cl)ccc2Cl)c2ccc(C)cc2)cc1 |  | 0.8 µM | 1.3 µM |  |  | Active | > 50% |  |  | > 50% | 10.3 µM | 1.7 µM | 2 to 9 | > 20% | > 20% |  |  |
| COc1ccccc1OCCNC[C@@H](O)COc1cccc2[nH]c3ccccc3c12 [(R)-Carvedilol] | 6.3% | 0.9 µM | 1.4 µM | Active | Active | Active | > 70% | 3.3 | 1.4 to 2.2 | > 70% |  |  |  |  |  | inactive | Activity [4]: 1 to 3.7% |
| CCOC(=O)c1c(NC(=O)C(C)Sc2nnc(CNC(=O)c3cc(OC)cc(OC)c3)n2-c2ccccc2OC)sc2c1CCC2 (centres undefined) |  | 0.7 µM | 1.1 µM |  |  | Active | > 50% |  |  | > 50% | 7 µM | 1 µM | 2 to 9 | > 20% | > 20% |  |  |
